ChEMBL document CHEMBL4513216, “Probing the Open Global Health Chemical Diversity Library for Multistage-Active Starting Points for Next-Generation Antimalarials” (ACS Infect Dis, 2020)

Test: Toxicity liver stage against HepG2, at 10uM
Type: cell-based
Design: test concentration 10 uM, cell line HepG2-A16-CD81EGFP
Conditions: human, HepG2-A16-CD81EGFP cells; read-out: INHIBITION
Method in brief: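 Uninfected HepG2-A16-CD81EGFP cells, 3 × 10^3 per well, 1536-well, plated on prespotted compound at 10 μM final, parasite-free screening media added to match infected plates; puromycin 10 μM positive, DMSO 0.5% negative; run in parallel with 48 h PbLuc assay at 37 °C, 5% CO2; viability by CellTiter-Glo luminescence, normalized to controls.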

SMILES	cytotoxicity at 10 µM [%]
CSc1nccc(N2CCC(=O)N(CC3CC3)C(C(C)C)C2)n1 (stereo not given)	-2.02
O=C(CCc1ccsc1)N1CCC(Nc2cccnn2)CC1	-4.71
COCc1noc(-c2ccc(N(C)Cc3cn(C)nc3C)nc2)n1	-9.75
CS(=O)(=O)NC[C@]12COC[C@H]1CN(CCc1ccccc1)C2	12.3
CCc1nc(C2CCCN2CC(=O)NCCc2ccsc2)no1 (stereo not given)	-2.81
O=S(=O)(NC1CCCOC1)c1ccc(C(F)(F)F)nc1 (stereo not given)	-1.38
CC1CCCCN1C(=O)c1nc2c(n1C(C)C)CCN(C(=O)C1CC1)C2 (stereo not given)	15.4
COCCN1CCC(NCc2cccnc2)C1 (stereo not given)	-10.4
COc1cccc(-c2noc(C3CCN(Cc4cn(C)nc4C)C3)n2)c1 (stereo not given)	11.4
CCc1ocnc1C(=O)Nc1ccc2ccn(CCN(C)C)c2c1	4.81
CN(Cc1nncn1C)C(=O)c1cc(COc2ccccc2)[nH]n1	9.23
Cc1csc(CNC(=O)CCCc2cccs2)n1	-47.1
O=C([C@H]1C[C@H]2OCC[C@H]2N(C(=O)C2CCOCC2)C1)N1CCCCO1	-8.28
CCS(=O)(=O)N1CCO[C@H]2[C@H](OCC3CCCC3)CC[C@@H]21	-9.6
CN(C)c1ncc(-c2ccc(F)cc2)c(C2CNCCO2)n1 (stereo not given)	-5.68
CN(C)CCNC(=O)CCn1ncc2c(Cl)cccc21	5.92
COc1cc(C(=O)N2CCCC(CNS(C)(=O)=O)C2)ccc1C (stereo not given)	-21.6
Cc1cc(-c2cnn(CCNC(=O)c3snnc3C)c2C2CC2)on1	-7.16
NC(=O)C(NC1CCN(CC2CCCCC2)CC1)c1ccccc1 (stereo not given)	-4.57
O=S(=O)(c1cccc(Cl)c1)N1CCCC(Cn2cncn2)C1 (stereo not given)	-7.21
CCNC(=O)[C@@H]1C[C@@H](n2cc(CC3CCCCC3)nn2)CN1	5.42
O=C(NCCc1ccncc1)c1ccc(N2CCOCC2)cc1	-5.08

SMILES	cytotoxicity at 10 µM [%]
Cc1cccc(CN2CCC3(CC2)CC(c2cccnc2)C(=O)N3C)n1 (stereo not given)	7.53
CN1CC2(COCCN(C(=O)c3ccco3)C2)OCC1=O (stereo not given)	2.33
CC(C)[C@@H]1CN(C2CCN(Cc3ccccc3)CC2)C[C@H]1NS(C)(=O)=O	-10.7
O=C(c1ccn(-c2ccccc2Cl)n1)N1CCSCC1	15.6
CCOC1CCCN(C(=O)c2sccc2-n2cnnn2)C1 (stereo not given)	4.39
CCN1C(=O)CCC12CCC(NC(=O)c1ccncc1F)CC2 (stereo not given)	0.758
Cc1csc2ncc(-c3ccnc(N4CCC[C@H](C(N)=O)C4)n3)c(=O)n12	-13.3
Cc1noc(C)c1CN1CCOCC12CCN(c1ncccn1)CC2	-104
CS(=O)(=O)c1ccccc1NCc1ccc(Cn2ccnc2)cc1	1.67
CCC(C)NC(=O)Cc1c(C)nc2c(c1C)c(=O)[nH]n2C (stereo not given)	-11.4
O=C(Nc1ccccc1)N1C[C@@H]2C[C@H](C(=O)N3CCOCC3)[C@H](C1)O2	7.53
Cc1ccc(NCc2ccccc2C#N)cc1-n1cnnn1	4.25
CC(O)C1CCN(Cc2cnc3c(-c4ccccc4)cnn3c2)CC1 (stereo not given)	-0.537
CNC(=O)c1cccnc1NCc1ccc(Cn2ccnc2)cc1	90.3
O=C(O)C(c1ccc2c(c1)OCO2)N1CCCCCC1 (stereo not given)	-0.293
CC(C(=O)N1CCCCC1)n1nc(-c2cccs2)cc(N)c1=O (stereo not given)	10.8
Cc1noc(COCC(=O)N2CCCCC2c2nccs2)n1 (stereo not given)	6.9
CCc1cccc(N2CCC(NC(=O)C3CCOCC3)CC2)c1	-8.93
CC(C)[C@@H]1CN(Cc2cnc3c(S(C)(=O)=O)cnn3c2)C[C@H]1N(C)C	-3.5
CN(CC(F)(F)F)C(=O)COc1nc(Cc2ccc(F)cc2)no1	9.36
Cc1noc(C(C)Nc2ccc3c(c2)CCC3)n1 (stereo not given)	1.84
CCCS(=O)(=O)N1CCC2(CC1)CN(c1ccccn1)CCO2	6.66

SMILES	cytotoxicity at 10 µM [%]
Cn1nc(CNC(=O)c2ccc(Cl)cc2)c2c1CCOC2	5.86
O=C(c1c[nH]cn1)N1CCOCC2(C1)CN(c1ccccc1)C(=O)CO2 (stereo not given)	-7.27
Cc1cccc(OC2CCN(Cc3ncc[nH]3)CC2)c1	-7.15
CC(C)(C(=O)NCC1CC1)c1ccccc1F	-5.47
O=C(c1sccc1C1CC1)N1CCCN(Cc2cscn2)CC1	-14.7
CNC(=O)[C@@]12CCCN(c3ncccn3)[C@@H]1CN(c1ncc(F)cn1)C2	-1.43
CC(C(=O)Nc1ccnn1C(C)C)N1CCN(Cc2ccccc2)CC1 (stereo not given)	-7.55
Cc1nc(C)n(CC2CCCN2Cc2cc(C)on2)n1 (stereo not given)	4.04
C=C(C)CN1CCN(Cc2cnc(OC)nc2)CC1	5.16
O=C(NCc1ccco1)[C@H]1CC[C@@H]2[C@@H](CCN2C2CCC2)O1	6.47
CSc1ccc(C(=O)N2C[C@@H]3CC[C@H]2CN(Cc2cccnc2)C3)cc1	-7.38
Cn1nc2c(c1NC(=O)c1ccc(Cl)s1)CCC2	-1.51
CC(C)Cc1ncc2c(n1)CN(c1cc(NCCO)nc(N)n1)C2	-2.68
Cc1ccnn1-c1ccc(C(=O)N2CCN(c3cnccn3)CC2)cc1	-2.31
CCN(C(=O)Cn1cc(Cl)cn1)c1ccccc1	-8.01
CN(C)CCNc1cc(-c2ncccn2)c2cc[nH]c2n1	6.39
CC(C)[C@H]1CN(Cc2ccccn2)C[C@@H]1NS(=O)(=O)C1CC1	-0.578
CCC(C)Oc1ccc(CNCCNS(C)(=O)=O)cc1Cl (stereo not given)	-6.78
O=C(CCOc1ccccc1)N1CCCC(n2cncn2)C1 (stereo not given)	-2.95
O=S(=O)(NCC1CCN(c2cnccn2)CC1)c1cccs1	6.28
CCc1ccc(CCC(=O)NCc2nnc[nH]2)cc1	7.47
Clc1ccccc1CCn1ccnc1-c1cn(C2CCNCC2)nn1	0.33

SMILES	cytotoxicity at 10 µM [%]
CS(=O)(=O)N1CCOCC2(CCN(c3ccccn3)C2)C1 (stereo not given)	14.3
O=C(N1CCCC1)N1C[C@@H]2CC[C@H]1CN(Cc1ccncc1)C2	4.63
Cc1cccc(N2CCCC2c2nc(C)ncc2CN(C)C)n1 (stereo not given)	-2.17
CCc1cc(NC(=O)c2cccc(OCC(F)(F)F)n2)[nH]n1	-1.42
Cc1nn(C)cc1C(=O)N1CCCN(C2Cc3ccccc3C2)CC1	-3.16
CCCOc1ccc(NC(=O)NCCC(=O)N(C)C)cc1Cl	-10.9
CC(NC(=O)CSCC#N)c1cccc(NC(=O)c2ccccc2)c1 (stereo not given)	-1.79
Cc1ccc(N2CC[C@@H]3CN(Cc4cc[nH]n4)C[C@@H]3C2)nn1	3.47
CNc1nc(C2CCCN(C(=O)C(C)(C)OC)C2)nc2c1CN(C)CC2 (stereo not given)	-8.24
Cc1nc(CN2CCCC(NCc3cccc(C(N)=O)c3)C2)no1 (stereo not given)	-14.5
Cc1ccc(-c2noc([C@H](N)CC(C)C)n2)nn1	1.27
CCn1cnnc1CNC(=O)N1CCOC(c2ccc(Cl)cc2)C1 (stereo not given)	4.13
CC(=O)CSc1nc2c(cnn2CCO)c(=O)[nH]1	-2.22
O=C(NCc1ccc(-n2cncn2)nc1)N(CC1CCOC1)C1CC1 (stereo not given)	1.74
Cn1cc(NS(=O)(=O)c2ccc(F)c(F)c2)ccc1=O	-9.59
COCCN1CCC2(CC1)CC(NCc1ccc(C)s1)c1ccccc12 (stereo not given)	-121
O=C(N[C@@H]1CN(Cc2c[nH]nc2-c2ccccc2)C[C@H]1O)c1cc[nH]n1	2.8
CC(C)N1CCCC(c2cc(C(F)(F)F)nc3nccn23)C1 (stereo not given)	-11.1
CCc1cnc(CN2CCC(N(C)Cc3noc(C)n3)C2)o1 (stereo not given)	4.92
Cc1ccc(CN2CCN(c3cc(NCCO)ncn3)CC2CCO)o1 (stereo not given)	7.11
CC(NC(=O)NC1CCN(Cc2ccccc2)CC1)c1nncn1C (stereo not given)	-12.5
CNC1CCC2(CC1)CNC(=O)c1cc(C)ccc1O2 (stereo not given)	-9.28

SMILES	cytotoxicity at 10 µM [%]
CC(=O)c1cnc(N(C)Cc2cc(C)cc(C)n2)nc1C	8.81
O=C(NCC1(O)COCCN(Cc2cccc(O)c2)C1)c1cscn1 (stereo not given)	-2.28
CN(C)C(=O)COc1ccccc1CN1CCCC2(C1)CN(C)C(=O)O2 (stereo not given)	0.224
O=c1[nH]nc(CCCN2CCOCC2)n1-c1ccc(F)cc1F	4.54
CCc1ncc2c(n1)CN(CCCc1nc3ccccc3o1)CC2	-10.6
c1ccc(COCC2CN(Cc3ccsc3)Cc3nccn3C2)nc1 (stereo not given)	-69.6
O=C1COc2ccc(S(=O)(=O)NCC3CCCO3)c3c2N1CCC3 (stereo not given)	-4.2
O=S(=O)(N1CCCC1)N1C[C@@H](c2cccc(F)c2)[C@@H]2NCCCCC[C@H]21	-25
CN(Cc1ccncc1)C1COC2(CCN(Cc3ccccn3)CC2)C1 (stereo not given)	-103
Cc1cc(-c2nccn2CCN2CCCCC2CO)oc1C (stereo not given)	0.264
Cc1ccc(-c2ncc(C(=O)NCCNC(=O)C(C)C)s2)c(C)c1	-6.53
CC(=O)N1CCN(C(C)c2nnc(CC(C)C)o2)CC1 (stereo not given)	6.88
CCc1ccsc1C(=O)NC(C#N)CC (stereo not given)	3.15
N#Cc1ccc(N2CCC3(CC2)CC(N2CCOCC2)CO3)cc1 (stereo not given)	19
Cc1ccc(C(=O)N2CCCC(NC(=O)C(C)C)C2)c(O)c1 (stereo not given)	-7.84
Cc1nc(-c2ccoc2)n(CC(=O)NCC(C)C)c1C	-1.49
CCOc1ncccc1NC(=O)N1CCN(c2cccc(C)c2C)CC1	81.2
CN(C)S(=O)(=O)N1C[C@H]2CCC[C@@]2(COCC2CC2)C1	6.13
COc1cccc(S(=O)(=O)NC(=O)C2CC(c3ccccc3)=NO2)c1 (stereo not given)	3.73
CC(C)(NCc1ccc(C#N)cc1)c1ccc2c(c1)OCO2	2.3
CCN(CC)Cc1ccc(C(=O)N2CCCC2Cn2cc(C)cn2)o1 (stereo not given)	-11.4
CN1CCCN(C(=O)c2csc(-c3ccc(C(F)(F)F)cc3)n2)CC1	-5.81
